Article PMC3621710 (Bioconjugate chemistry, 2009)
Square brackets hold non-standard residues; d marks the D form. Ends that are not written are not given here.

Assays:
[1] = target: MC1 receptor (B16/F1 melanoma cells) (Mus musculus, UniProt Q01727); details: read-out: MC1 receptor binding affinity; cited from earlier work
B16/F1 melanoma cells = test: Clonogenic cytotoxicity; assay type: cell-based, murine; details: 0.1 μM peptide, 3 h incubation at 37 °C, colonies over 6 days
Procedure, shortened: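 B16/F1 cells seeded at 200 cells/well and held overnight at 37 °C. After a wash with RPMI 1640, cells were exposed for 3 h at 37 °C to 0.1 μM test peptide in medium; controls received medium only. After two PBS washes, colonies grew for 6 days with medium changed every other day. Cells were fixed in methanol:glacial acetic acid (3:1) and hematoxylin-stained; colonies >50 cells scored as survivors. Survival normalized to untreated (100%); unpaired Student's t-test.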

Chain of MC1 receptor (B16/F1 melanoma cells) (Q01727 whole entry): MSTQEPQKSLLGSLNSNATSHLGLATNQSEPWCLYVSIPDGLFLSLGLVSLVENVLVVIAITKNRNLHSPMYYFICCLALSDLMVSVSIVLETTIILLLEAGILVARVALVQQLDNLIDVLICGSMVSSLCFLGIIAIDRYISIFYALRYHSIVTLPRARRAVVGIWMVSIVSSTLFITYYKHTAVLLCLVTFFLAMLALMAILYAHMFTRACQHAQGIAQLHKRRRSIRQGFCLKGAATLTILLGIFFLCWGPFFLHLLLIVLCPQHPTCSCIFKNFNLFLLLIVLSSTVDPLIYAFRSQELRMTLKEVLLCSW

Row | Substance | IC50 [1] [nM] | decrease in clonogenic survival compared to untreated group (B16/F1 melanoma cells) [%]
1 | [Cys^3,4,10, D-Phe^7, Arg^11]α-MSH3-13 (CCEH[dF]RWCRPV; not fully specified (C-terminus); ends and bridges not checked) [(Arg^11)CCMSH] | 1.7 | –
2 | [Cys^3,4,10, D-Phe^7, Arg^11]α-MSH3-13 [(Arg^11)CCMSH] | – | 11
